# Measured values: ChEMBL document CHEMBL5303300, “EUbOPEN Chemogenomics Library - Multiplex” (2023)
# Where “and” joins values, the source holds several entries; their conditions need not be identical. Equal values may be shown once.
# Experiments:
# HEK-293T = assay: Multiplex assay against HEK293T; format: toxicity, cell-based; details: human, number of replicates 2
# Procedure, shortened: (§1)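 Cells were classed with CellPathfinder machine-learning gating, first as Hoechst high-intensity objects or normal cells, then (normal cells) as healthy, pyknosed or fragmented nuclei, and finally (pyknosed cells) as mitotic or apoptotic. Staining of live cells at seeding used Hoechst33342, BioTracker Green Microtubule Cytoskeleton Dye, MitoTracker Red and Annexin V Alexa Fluor 680, with imaging on a CQ1 microscope at 37°C and 5% CO2 after compound addition. Tubulin, mitochondrial-mass and membrane-permeability phenotypes are per cents of healthy-nucleus cells.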
# U2OS = assay: Multiplex assay against U2OS; format: toxicity, cell-based; details: human, number of replicates 2; procedure, shortened: as §1
# [1] = 24 h, 1 µM, compound concentration 1 uM
# [2] = 24 h, 10 µM, compound concentration 10 uM
# [3] = 48 h, 1 µM, compound concentration 1 uM
# [4] = 48 h, 10 µM, compound concentration 10 uM
# [5] = 12 h, 1 µM, compound concentration 1 uM
# [6] = 12 h, 10 µM, compound concentration 10 uM
compound,measurement,setting,value
Cc1cc(-c2cnc(N)c3c(-c4ccc5scnc5c4)csc23)n(C)n1,Population Normal (%),HEK-293T; [1],91% and 90%
same,Population Pyknosed Nuclei (%),HEK-293T; [1],7%
same,Population Tubulin-Different-Phenotype (%),HEK-293T; [1],38% and 39%
same,Total Cell Count,HEK-293T; [1],943 and 990
same,Population Apoptotic (%),HEK-293T; [2],56% and 69%
same,Population Fragmented Nuclei (%),HEK-293T; [2],6% and 3%
same,Population Healthy Nuclei (%),HEK-293T; [2],79% and 82%
same,Population Hoechst High Intensity Objects (%),HEK-293T; [2],17% and 13%
same,Population Membrane Permeable-Phenotype (%),HEK-293T; [2],2% and 1%
same,Population Mitochondria Different-Phenotype (%),HEK-293T; [2],65%
same,Population Mitotic Cells (%),HEK-293T; [2],43% and 30%
same,Population Normal (%),HEK-293T; [2],82% and 86%
same,Population Pyknosed Nuclei (%),HEK-293T; [2],14%
same,Population Tubulin-Different-Phenotype (%),HEK-293T; [2],94% and 92%
same,Total Cell Count,HEK-293T; [2],457 and 429
same,Population Apoptotic (%),HEK-293T; [3],17% and 10%
same,Population Fragmented Nuclei (%),HEK-293T; [3],14% and 9%
same,Population Healthy Nuclei (%),HEK-293T; [3],83% and 86%
same,Population Hoechst High Intensity Objects (%),HEK-293T; [3],9% and 10%
same,Population Membrane Permeable-Phenotype (%),HEK-293T; [3],6% and 2%
same,Population Mitochondria Different-Phenotype (%),HEK-293T; [3],0%
same,Population Mitotic Cells (%),HEK-293T; [3],82% and 89%
same,Population Normal (%),HEK-293T; [3],90% and 89%
same,Population Pyknosed Nuclei (%),HEK-293T; [3],2% and 4%
same,Population Tubulin-Different-Phenotype (%),HEK-293T; [3],19%
same,Total Cell Count,HEK-293T; [3],2410 and 2184
same,Population Apoptotic (%),HEK-293T; [4],62% and 80%
same,Population Fragmented Nuclei (%),HEK-293T; [4],9%
same,Population Healthy Nuclei (%),HEK-293T; [4],85% and 84%
same,Population Hoechst High Intensity Objects (%),HEK-293T; [4],17%
same,Population Membrane Permeable-Phenotype (%),HEK-293T; [4],7% and 2%
same,Population Mitochondria Different-Phenotype (%),HEK-293T; [4],24% and 30%
same,Population Mitotic Cells (%),HEK-293T; [4],37% and 20%
same,Population Normal (%),HEK-293T; [4],82%
same,Population Pyknosed Nuclei (%),HEK-293T; [4],5%
same,Population Tubulin-Different-Phenotype (%),HEK-293T; [4],89% and 92%
same,Total Cell Count,HEK-293T; [4],772 and 677
same,Population Apoptotic (%),U2OS; [5],50% and 66%
same,Population Fragmented Nuclei (%),U2OS; [5],8% and 7%
same,Population Healthy Nuclei (%),U2OS; [5],86% and 83%
same,Population Hoechst High Intensity Objects (%),U2OS; [5],0%
same,Population Membrane Permeable-Phenotype (%),U2OS; [5],0% and 1%
same,Population Mitochondria Different-Phenotype (%),U2OS; [5],0%
same,Population Mitotic Cells (%),U2OS; [5],50% and 33%
same,Population Normal (%),U2OS; [5],100%
same,Population Pyknosed Nuclei (%),U2OS; [5],4% and 8%
same,Population Tubulin-Different-Phenotype (%),U2OS; [5],75% and 76%
same,Total Cell Count,U2OS; [5],46 and 136
same,Population Apoptotic (%),U2OS; [6],66% and 65%
same,Population Healthy Nuclei (%),U2OS; [6],56% and 80%
same,Population Hoechst High Intensity Objects (%),U2OS; [6],0%
same,Population Membrane Permeable-Phenotype (%),U2OS; [6],8% and 11%
same,Population Mitochondria Different-Phenotype (%),U2OS; [6],17% and 15%
same,Population Mitotic Cells (%),U2OS; [6],33% and 34%
same,Population Normal (%),U2OS; [6],100%
same,Population Pyknosed Nuclei (%),U2OS; [6],24% and 13%
same,Population Tubulin-Different-Phenotype (%),U2OS; [6],51% and 38%
same,Population Apoptotic (%),U2OS; [1],50% and 55%
same,Population Fragmented Nuclei (%),U2OS; [1],5% and 4%
same,Population Healthy Nuclei (%),U2OS; [1],87% and 86%
same,Population Hoechst High Intensity Objects (%),U2OS; [1],0%
same,Population Membrane Permeable-Phenotype (%),U2OS; [1],0% and 1%
same,Population Mitochondria Different-Phenotype (%),U2OS; [1],0%
same,Population Mitotic Cells (%),U2OS; [1],50% and 44%
same,Population Normal (%),U2OS; [1],100% and 99%
same,Population Pyknosed Nuclei (%),U2OS; [1],7% and 8%
same,Population Tubulin-Different-Phenotype (%),U2OS; [1],85% and 83%
same,Population Apoptotic (%),U2OS; [2],76% and 84%
same,Population Healthy Nuclei (%),U2OS; [2],56% and 80%
same,Population Hoechst High Intensity Objects (%),U2OS; [2],1% and 0%
same,Population Membrane Permeable-Phenotype (%),U2OS; [2],8% and 7%
same,Population Mitochondria Different-Phenotype (%),U2OS; [2],29% and 19%
same,Population Mitotic Cells (%),U2OS; [2],23% and 15%
same,Population Normal (%),U2OS; [2],98% and 99%
same,Population Pyknosed Nuclei (%),U2OS; [2],25% and 15%
same,Population Tubulin-Different-Phenotype (%),U2OS; [2],42% and 36%
same,Population Apoptotic (%),U2OS; [3],50% and 60%
same,Population Fragmented Nuclei (%),U2OS; [3],1% and 5%
same,Population Healthy Nuclei (%),U2OS; [3],90% and 86%
same,Population Hoechst High Intensity Objects (%),U2OS; [3],0%
same,Population Membrane Permeable-Phenotype (%),U2OS; [3],1%
same,Population Mitochondria Different-Phenotype (%),U2OS; [3],1%
same,Population Mitotic Cells (%),U2OS; [3],50% and 39%
same,Population Normal (%),U2OS; [3],100%
same,Population Pyknosed Nuclei (%),U2OS; [3],7%
same,Population Tubulin-Different-Phenotype (%),U2OS; [3],81% and 83%
same,Population Apoptotic (%),U2OS; [4],73% and 82%
same,Population Fragmented Nuclei (%),U2OS; [4],12% and 5%
same,Population Healthy Nuclei (%),U2OS; [4],52% and 78%
same,Population Hoechst High Intensity Objects (%),U2OS; [4],2% and 0%
same,Population Membrane Permeable-Phenotype (%),U2OS; [4],7%
same,Population Mitochondria Different-Phenotype (%),U2OS; [4],19% and 13%
same,Population Mitotic Cells (%),U2OS; [4],26% and 17%
same,Population Normal (%),U2OS; [4],97% and 99%
same,Population Pyknosed Nuclei (%),U2OS; [4],35% and 15%
same,Population Tubulin-Different-Phenotype (%),U2OS; [4],41% and 33%
